Consider twelve compounds from ChEMBL document CHEMBL1122035, “Preparation and evaluation of 2-substituted anthraquinones based on the anthracyclines” (1982).

Assay [1] has as its system Nucleic Acid. Description: DNA binding property and activity expressed as K. The format is nucleic-acid assay. Summed up: (§1)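 Absorbance read at the unbound-drug λmax after 5-min equilibration, against a buffer blank. K and n were obtained by nonlinear regression of absorbance against cumulative DNA volume, using a one- or two-site model.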
For assay [2], the system named is Mus musculus. Nature of the assay: In vivo antitumor activity against P-388 leukemia in mice at the dose of 5 mg/kg. The format is functional. In a few lines:
(§2)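 P-388 leukemia in mice; compounds given as hydrochloride salts. Screening was done by the NCI Drug Research and Development Program. Result expressed as T/C (%).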

Assay [3] relates to Nucleic Acid. Nature of the assay: DNA binding property and activity expressed as Kn. In kind it is nucleic-acid assay. In a few lines: as §1
The test system of assay [4] is Mus musculus. Description: In vivo antitumor activity against P-388 leukemia in mice at the dose of 50 mg/kg. In kind it is functional. In a few lines: as §2
In assay [5] the test system is Mus musculus. Nature of the assay: In vivo antitumor activity against P-388 leukemia in mice at the dose of 200 mg/kg. In kind it is functional. In a few lines: as §2
The subject of assay [6] is Mus musculus. Description: In vivo antitumor activity against P-388 leukemia in mice at the dose of 40 mg/kg. In kind it is functional. Summed up:
as §2

Assay [7] concerns Mus musculus. Description: In vivo antitumor activity against P-388 leukemia in mice at the dose of 100 mg/kg. The format is functional. Summed up:
as §2

Turning to `CCN(CC)CCCC(C)NC(=O)c1ccc2c(c1O)C(=O)c1ccccc1C2=O.Cl` (stereo not given), in the assay with Nucleic Acid [1], the K turned out to be 78000 M⁻¹. The T/C – broadly, the ratio of treated to control – in the assay on Mus musculus [2] came to 106%. Besides, the Kn in the assay on Nucleic Acid [3] was determined as 10100 M⁻¹.
In turn, `CN(C)CCCNC(=O)Cc1cc(O)c2c(c1O)C(=O)c1ccccc1C2=O.Cl` registered a K with Nucleic Acid [1] of 259000 M⁻¹. In the assay on Mus musculus [4], this compound returned a T/C of 106%. In addition, the Kn in the assay on Nucleic Acid [3] stood at 65000 M⁻¹.
For `CCN(CC)CCCNC(=O)Cc1cc(O)c2c(c1O)C(=O)c1ccccc1C2=O.Cl`, in that order: 127000 M⁻¹, 108% and 29000 M⁻¹.
Compound `CCN(CC)CCCNC(=O)c1ccc2c(c1O)C(=O)c1ccccc1C2=O` yielded a K in the assay on Nucleic Acid [1] of 92000 M⁻¹. Also, in the assay on Nucleic Acid [3], the Kn was determined as 12900 M⁻¹.
As to `CCN(CC)CCCC(C)NC(=O)c1ccc2c(c1)C(=O)c1ccccc1C2=O.Cl` (stereo not given), the T/C with Mus musculus [5] is reported as 127%.
In the assay on Mus musculus [6], `CCN(CC)CCCC(C)NC(=O)Cc1cc(O)c2c(c1O)C(=O)c1ccccc1C2=O.Cl` (stereo not given) came in with a T/C of 125%. Besides, the K with Nucleic Acid [1] was found to be 308000 M⁻¹. The compound further displayed a Kn in the assay on Nucleic Acid [3] of 49000 M⁻¹.
In turn, `CCN(CC)CCNC(=O)Cc1cc(O)c2c(c1O)C(=O)c1ccccc1C2=O.Cl` displayed a T/C in the assay with Mus musculus [7] of 106%. This compound had a K in the assay with Nucleic Acid [1] of 529000 M⁻¹. The Kn in the assay with Nucleic Acid [3] is 100000 M⁻¹.
Take `CCN(CC)CCNC(=O)c1ccc2c(c1O)C(=O)c1ccccc1C2=O`: the K in the assay with Nucleic Acid [1] was found to be 46000 M⁻¹. In addition, in the assay on Nucleic Acid [3], the Kn worked out at 9100 M⁻¹.
For `CN(C)CCNC(=O)Cc1cc(O)c2c(c1O)C(=O)c1ccccc1C2=O.Cl`, the T/C in the assay on Mus musculus [7] is recorded as 118%. In the assay with Nucleic Acid [1], this compound came in with a K of 289000 M⁻¹. This compound registered a Kn in the assay with Nucleic Acid [3] of 75000 M⁻¹.
As for `CCN(CC)CCNC(=O)c1ccc2c(c1)C(=O)c1ccccc1C2=O.Cl`, the T/C in the assay with Mus musculus [5] amounted to 119%.
Consider `CN(C)CCCNC(=O)c1ccc2c(c1O)C(=O)c1ccccc1C2=O.Cl`, for which the K with Nucleic Acid [1] came out at 78000 M⁻¹. The same compound had a T/C in the assay on Mus musculus [4] of 118%. In the assay on Nucleic Acid [3], this compound returned a Kn of 9400 M⁻¹.
As for `CN(C)CCCNC(=O)c1ccc2c(c1)C(=O)c1ccccc1C2=O.Cl`, the T/C in the assay with Mus musculus [5] came out at 115%. In addition, the K in the assay with Nucleic Acid [1] turned out to be 59000 M⁻¹. For the same compound, the Kn with Nucleic Acid [3] amounted to 11000 M⁻¹.
